Experiment [1] concerns the target T1, Vasopressin V1a receptor (Rattus norvegicus, UniProt P30560). As to the kind of experiment: Inhibition constant for V1a receptor of rat liver membrane. The method in brief:
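Competition binding on rat liver membranes (male rat), 5 or 10 μg/assay, 45 min at 30 °C in the dark. Unlabeled peptide 10^-11 to 10^-7 or 10^-6 M against 60 pM [125I]Phaa-D-Tyr(Me)-Phe-Gln-Asn-Arg-Pro-Arg-Tyr-NH2. Nonspecific binding with 1 μM vasopressin. Separation by GF/C filtration. Ki = IC50 × Kd/(Kd + [tracer]), tracer Kd 0.06 nM. Triplicates.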

The next experiment has as its target T2, Oxytocin receptor (Rattus norvegicus, UniProt P70536).
T2 sequence (P70536 whole entry): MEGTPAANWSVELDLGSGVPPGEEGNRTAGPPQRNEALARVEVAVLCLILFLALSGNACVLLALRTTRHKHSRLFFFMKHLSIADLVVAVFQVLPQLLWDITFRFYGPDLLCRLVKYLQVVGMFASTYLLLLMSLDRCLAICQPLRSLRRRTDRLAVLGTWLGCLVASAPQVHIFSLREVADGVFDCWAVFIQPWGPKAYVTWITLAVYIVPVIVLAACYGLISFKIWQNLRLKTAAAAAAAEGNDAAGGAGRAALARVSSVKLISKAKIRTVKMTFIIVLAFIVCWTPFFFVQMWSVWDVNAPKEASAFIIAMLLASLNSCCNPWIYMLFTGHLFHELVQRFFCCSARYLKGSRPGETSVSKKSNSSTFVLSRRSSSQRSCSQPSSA
Put plainly: Tested for inhibition constant at OT receptor of rat mammary glands. In a few lines:
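Rat mammary gland membranes (female rat), 2 or 5 μg/assay, 45 min at 30 °C in 50 mM Tris-HCl pH 7.4, 5 mM MgCl2, 1 mg/mL BSA. Competition against 60 pM [125I]d(CH2)5[Tyr(Me)2,Thr4,Orn8,Tyr-NH2 9]VT. Nonspecific binding with 1 μM oxytocin. Filtration over GF/C. Triplicate determinations.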

Experiment [2] deals with T1, Vasopressin V1a receptor. Put plainly: Tested for dissociation constant at V1a receptor of rat liver membrane. The method in brief:
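Saturation binding of the 125I-labeled azido analogues on rat liver membranes (5 μg), rising labeled-ligand concentrations, run as the competition protocol (45 min, 30 °C, Tris-HCl pH 7.4, MgCl2, BSA, filtration). Nonspecific binding with 250-fold excess of the matching unlabeled analogue. Kd from Scatchard plot. Triplicate values, three independent experiments.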

For experiment [3], the target named is T1, Vasopressin V1a receptor. Put plainly: Tested for inhibition constant determined from vasopressin induced inositol phosphates accumulation performed on WRK1 cell line of V1a receptor subtype. The format is cell-based. The method in brief:
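WRK1 cells prelabeled 3 days with myo-[3H]inositol (2 μCi/mL), then serum-starved 30 min. Preincubated 15 min at 37 °C in PBS with 10 mM LiCl, 1 mg/mL BSA and analogue, then 3 nM AVP or vehicle for 6 min. Stopped with perchloric acid. Total inositol phosphates separated on Dowex. Ki act derived from the antagonism curves. At least three experiments in duplicate.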

The target in another experiment is Vasopressin V2 receptor (Rattus norvegicus, UniProt Q00788). As to the kind of experiment: Tested for inhibition constant at V2 receptor of rat kidney membrane. In a few lines: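 Rat renal medullary membranes (male rat, freshly prepared), 28.5 μg/assay, 45 min at 30 °C in 50 mM Tris-HCl pH 7.4, 5 mM MgCl2, 1 mg/mL BSA. Competition against 10^-9 M [3H]AVP. Nonspecific binding with 1 μM vasopressin. Filtration over GF/C. Triplicate determinations.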

Molecules are shown by their SMILES.

Usually Ki stands for a dissociation constant, usually derived from enzyme kinetics or from competition with a known ligand. Usually Kd stands for the concentration at which binding is half-saturated. High values mean lower affinity, low ones higher affinity.

T1 sequence (P30560 whole entry): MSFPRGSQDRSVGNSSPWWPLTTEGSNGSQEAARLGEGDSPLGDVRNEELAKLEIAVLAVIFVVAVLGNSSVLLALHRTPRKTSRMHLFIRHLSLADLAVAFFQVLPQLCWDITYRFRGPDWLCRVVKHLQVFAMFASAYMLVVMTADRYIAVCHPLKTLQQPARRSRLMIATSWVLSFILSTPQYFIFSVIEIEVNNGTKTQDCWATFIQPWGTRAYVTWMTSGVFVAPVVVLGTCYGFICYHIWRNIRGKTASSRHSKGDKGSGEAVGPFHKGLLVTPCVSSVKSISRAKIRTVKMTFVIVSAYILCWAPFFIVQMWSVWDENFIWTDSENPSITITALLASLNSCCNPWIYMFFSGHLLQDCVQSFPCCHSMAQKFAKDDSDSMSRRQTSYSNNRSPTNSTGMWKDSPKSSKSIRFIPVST
Chain of Vasopressin V2 receptor (Q00788 whole entry): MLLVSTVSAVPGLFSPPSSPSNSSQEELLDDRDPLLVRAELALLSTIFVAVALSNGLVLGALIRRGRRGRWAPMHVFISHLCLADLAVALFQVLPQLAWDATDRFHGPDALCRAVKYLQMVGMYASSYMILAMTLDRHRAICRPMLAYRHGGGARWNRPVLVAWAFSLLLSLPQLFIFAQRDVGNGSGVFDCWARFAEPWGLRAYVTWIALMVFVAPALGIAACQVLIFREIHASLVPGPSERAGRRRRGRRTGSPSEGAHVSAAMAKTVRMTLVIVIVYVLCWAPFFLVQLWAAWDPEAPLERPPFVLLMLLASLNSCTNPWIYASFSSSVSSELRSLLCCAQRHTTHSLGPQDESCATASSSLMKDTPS

`COc1ccc(C[C@@H](NC(=O)c2ccc(N=[N+]=[N-])cc2)C(=O)N[C@@H](Cc2ccccc2)C(=O)N[C@@H](CCC(N)=O)C(=O)N[C@@H](CC(N)=O)C(=O)N[C@@H](CCCNC(=N)N)C(=O)N2CCC[C@H]2C(=O)N[C@@H](CCCNC(=N)N)C(=O)N[C@@H](Cc2ccc(O)cc2)C(N)=O)cc1` came in with a Ki at Vasopressin V1a receptor [1] of 20000 pM.

On Vasopressin V1a receptor [1], `COc1ccc(C[C@@H](NC(=O)c2cccc(N=[N+]=[N-])c2)C(=O)N[C@@H](Cc2ccccc2)C(=O)N[C@@H](CCC(N)=O)C(=O)N[C@@H](CC(N)=O)C(=O)N[C@@H](CCCN=C(N)N)C(=O)N2CCC[C@H]2C(=O)N[C@@H](CCCN=C(N)N)C(=O)N[C@@H](Cc2ccc(O)cc2)C(N)=O)cc1` displayed an inhibition constant (Ki) of 17800 pM.

On Vasopressin V1a receptor [1], `COc1ccc(C[C@@H](NC(=O)Cc2ccc(N=[N+]=[N-])cc2)C(=O)N[C@@H](Cc2ccccc2)C(=O)N[C@@H](CCC(N)=O)C(=O)N[C@@H](CC(N)=O)C(=O)N[C@@H](CCCNC(=N)N)C(=O)N2CCC[C@H]2C(=O)N[C@@H](CCCNC(=N)N)C(=O)N[C@@H](Cc2ccc(O)cc2)C(N)=O)cc1` (stereo in doubt; 13) had a Ki of 120 pM.

At Vasopressin V1a receptor [1], `COc1ccc(C[C@@H](NC(=O)Cc2cccc(N=[N+]=[N-])c2)C(=O)N[C@@H](Cc2ccccc2)C(=O)N[C@@H](CCC(N)=O)C(=O)N[C@@H](CC(N)=O)C(=O)N[C@@H](CCCNC(=N)N)C(=O)N2CCC[C@H]2C(=O)N[C@@H](CCCNC(=N)N)C(=O)N[C@@H](Cc2ccc(O)cc2)C(N)=O)cc1` (stereo in doubt; 14) registered a Ki of 310 pM.

`COc1ccc(C[C@@H](NC(=O)CCc2ccc(N=[N+]=[N-])cc2)C(=O)N[C@@H](Cc2ccccc2)C(=O)N[C@@H](CCC(N)=O)C(=O)N[C@@H](CC(N)=O)C(=O)N[C@@H](CCCN=C(N)N)C(=O)N2CCC[C@H]2C(=O)N[C@@H](CCCN=C(N)N)C(=O)N[C@@H](Cc2ccc(O)cc2)C(N)=O)cc1` (stereo in doubt; 15) returned a Ki at Vasopressin V1a receptor [1] of 200 pM.

As for `COc1ccc(C[C@@H](NC(=O)CCc2cccc(N=[N+]=[N-])c2)C(=O)N[C@@H](Cc2ccccc2)C(=O)N[C@@H](CCC(N)=O)C(=O)N[C@@H](CC(N)=O)C(=O)N[C@@H](CCCNC(=N)N)C(=O)N2CCC[C@H]2C(=O)N[C@@H](CCCNC(=N)N)C(=O)N[C@@H](Cc2ccc(O)cc2)C(N)=O)cc1` (stereo in doubt; 16), the Ki at Vasopressin V1a receptor [1] turned out to be 160 pM.

Compound `COc1ccc(C[C@@H](NC(=O)CCCc2ccc(N=[N+]=[N-])cc2)C(=O)N[C@@H](Cc2ccccc2)C(=O)N[C@@H](CCC(N)=O)C(=O)N[C@@H](CC(N)=O)C(=O)N[C@@H](CCCN=C(N)N)C(=O)N2CCC[C@H]2C(=O)N[C@@H](CCCN=C(N)N)C(=O)N[C@@H](Cc2ccc(O)cc2)C(N)=O)cc1` (stereo in doubt; 17) came in with a Ki on Vasopressin V1a receptor [1] of 40 pM.

With `COc1ccc(C[C@@H](NC(=O)Cc2ccc(N=[N+]=[N-])cc2)C(=O)N[C@@H](Cc2ccccc2)C(=O)N[C@@H](CCC(N)=O)C(=O)N[C@@H](CC(N)=O)C(=O)N[C@@H](CCCNC(=N)N)C(=O)N2CCC[C@H]2C(=O)N[C@@H](CCCNC(=N)N)C(=O)N[C@@H](Cc2ccc(O)cc2)C(N)=O)cc1` (stereo in doubt; 18), the Ki at Oxytocin receptor is 4800 pM; on Vasopressin V1a receptor [1], 590 pM; on Vasopressin V1a receptor [3], 200 pM; on Vasopressin V2 receptor it was 8000 pM. This compound also showed a Kd on Vasopressin V1a receptor [2] of 150 pM.

`COc1ccc(C[C@@H](NC(=O)Cc2cccc(N=[N+]=[N-])c2)C(=O)N[C@@H](Cc2ccccc2)C(=O)N[C@@H](CCC(N)=O)C(=O)N[C@@H](CC(N)=O)C(=O)N[C@@H](CCCNC(=N)N)C(=O)N2CCC[C@H]2C(=O)N[C@@H](CCCNC(=N)N)C(=O)N[C@@H](Cc2ccc(O)cc2)C(N)=O)cc1` (stereo in doubt; 19): the Ki on Oxytocin receptor came to 650 pM; at Vasopressin V1a receptor [1], 1100 pM; at Vasopressin V1a receptor [3], 240 pM; on Vasopressin V2 receptor, 10000 pM.

On to `COc1ccc(C[C@@H](NC(=O)CCc2ccc(N=[N+]=[N-])cc2)C(=O)N[C@@H](Cc2ccccc2)C(=O)N[C@@H](CCC(N)=O)C(=O)N[C@@H](CC(N)=O)C(=O)N[C@@H](CCCN=C(N)N)C(=O)N2CCC[C@H]2C(=O)N[C@@H](CCCN=C(N)N)C(=O)N[C@@H](Cc2ccc(O)cc2)C(N)=O)cc1` (stereo in doubt; 20), for which the inhibition constant (Ki) at Oxytocin receptor came out at 37700 pM; on Vasopressin V1a receptor [1], 470 pM; at Vasopressin V1a receptor [3] it was 110 pM; on Vasopressin V2 receptor it was 1600 pM. Besides, the dissociation constant (Kd) at Vasopressin V1a receptor [2] stood at 190 pM.

With `COc1ccc(C[C@@H](NC(=O)CCc2cccc(N=[N+]=[N-])c2)C(=O)N[C@@H](Cc2ccccc2)C(=O)N[C@@H](CCC(N)=O)C(=O)N[C@@H](CC(N)=O)C(=O)N[C@@H](CCCNC(=N)N)C(=O)N2CCC[C@H]2C(=O)N[C@@H](CCCNC(=N)N)C(=O)N[C@@H](Cc2ccc(O)cc2)C(N)=O)cc1` (stereo in doubt; 21), the Ki was found to be 1400 pM on Oxytocin receptor, 270 pM on Vasopressin V1a receptor [1], 130 pM at Vasopressin V1a receptor [3] and 16000 pM on Vasopressin V2 receptor. On Vasopressin V1a receptor [2], this compound came in with a Kd of 54 pM.

Regarding `COc1ccc(C[C@@H](NC(=O)CCCc2ccc(N=[N+]=[N-])cc2)C(=O)N[C@@H](Cc2ccccc2)C(=O)N[C@@H](CCC(N)=O)C(=O)N[C@@H](CC(N)=O)C(=O)N[C@@H](CCCN=C(N)N)C(=O)N2CCC[C@H]2C(=O)N[C@@H](CCCN=C(N)N)C(=O)N[C@@H](Cc2ccc(O)cc2)C(N)=O)cc1` (stereo in doubt; 22), at Oxytocin receptor, the Ki stood at 18000 pM.

The record behind these values is ChEMBL document CHEMBL1127544, “A new series of photoactivatable and iodinatable linear vasopressin antagonists” (J Med Chem, 1994).
